According to ChEMBL document CHEMBL1130136, “Novel biological response modifiers: phthalimides with tumor necrosis factor-alpha production-regulating activity” (J Med Chem, 1997):
Converted amounts (≈) assume the structure as drawn.

Columns and labels:
HL-60 [1] = test: Amount of tumor necrosis factor-alpha produced by human leukemia cell line (HL-60) stimulated with 10 nM12-O-tetradecanoylphorbol 13-acetate (TPA) at 0.3 uM, measured by ELISA; assay type: functional
In short: (§1)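 HL-60 cells (2.5 × 10⁵ in 0.5 mL, i.e. 5 × 10⁵/mL), growing exponentially in RPMI1640 + 10% FBS, were exposed to 10 nM TPA or 50 nM OA together with 0.3 μM test compound for 16 h at 37 °C. Secreted TNF-α was quantified by ELISA and expressed as % of inducer-alone production. Each run was done in duplicate or triplicate (mean taken) and repeated at least three times.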

HL-60 [2] = test: Inhibition of 50 nM okadaic acid induced tumor necrosis factor-alpha production in human leukemia cell line (HL-60) by 0.3 uM.; assay type: functional; in short: as §1
HL-60 [3] = test: Tumor necrosis factor-alpha production in human leukemia cell line (HL-60) stimulated with 10 nM 12-O-tetradecanoylphorbol 13-acetate (TPA) at 30 uMolar.; assay type: functional
In short: (§2)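 HL-60 cells at 5 × 10⁵/mL in RPMI1640 + 10% FBS were co-treated with 30 μM test compound and either 10 nM TPA or 50 nM OA for 16 h at 37 °C. Culture-medium TNF-α was measured by ELISA and expressed as % of inducer-alone control. Cell counts were taken at harvest. Assays were run in duplicate or triplicate (mean taken), at least three times.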

WI-38 [4] = test: In vitro cytotoxicity against human embryonic lung fibroblast WI-38 cells.; assay type: functional, cell-based
In short: (§3)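 WI-38 human embryonic lung fibroblasts (5 × 10³ cells/well) in RPMI1640 + 10% FCS were exposed to graded concentrations of compound for 48 h at 37 °C. Viability was read by WST-1 with 1-methoxy PMS (2 h, 37 °C; absorbance at 450 nm). IC50 was reported in μg/mL, with the μM equivalent in parentheses.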

HL-60 [5] = test: Tumor necrosis factor-alpha production in human leukemia cell line (HL-60) stimulated with 50 nM okadaic acid (OA), at 30 uMolar.; assay type: functional; in short: as §2
WI-38 [6] = test: The cytotoxicity of the compounds assessed using human embryonic lung fibroblast WI-38 cells at (53 micro M); assay type: functional, cell-based; in short: as §3
WI-38 [7] = test: The cytotoxicity of the compounds assessed using human embryonic lung fibroblast WI-38 cells at (25 micro M); assay type: functional, cell-based; in short: as §3
WI-38 [8] = test: The cytotoxicity assessed using human embryonic lung fibroblast WI-38 cells.; assay type: functional, cell-based; in short: as §3
WI-38 [9] = test: The cytotoxicity of the compounds assessed using human embryonic lung fibroblast WI-38 cells at (148 micro M); assay type: functional, cell-based; in short: as §3
WI-38 [10] = test: The cytotoxicity of the compounds assessed using human embryonic lung fibroblast WI-38 cells at (39 micro M); assay type: functional, cell-based; in short: as §3
WI-38 [11] = test: The cytotoxicity of the compounds assessed using human embryonic lung fibroblast WI-38 cells at (2.6 micro M).; assay type: functional, cell-based; in short: as §3
WI-38 [12] = test: The cytotoxicity of the compounds assessed using human embryonic lung fibroblast WI-38 cells at (121 micro M); assay type: functional, cell-based; in short: as §3
WI-38 [13] = test: The cytotoxicity of the compounds assessed using human embryonic lung fibroblast WI-38 cells at (99 micro M); assay type: functional, cell-based; in short: as §3

C[C@@H](c1ccc(N)cc1)N1C(=O)c2c(F)c(F)c(F)c(F)c2C1=O
Amount of TNF-alpha (HL-60 [1]): 262% | Amount of TNF-alpha (HL-60 [2]): 38%

CC[C@@H](c1ccccc1)N1C(=O)c2c(F)c(F)c(F)c(F)c2C1=O
Amount of TNF-alpha (HL-60 [1]): 235% | Amount of TNF-alpha (HL-60 [2]): 87%

Cc1cc(C)cc(N2C(=O)c3ccccc3C2=O)c1
Amount of TNF-alpha (HL-60 [3]): 136% | IC50 (WI-38 [4]): > 100 µg/mL | Amount of TNF-alpha (HL-60 [5]): 89%

CC/N=C1\c2ccccc2C(=O)N1c1c(C(C)C)cccc1C(C)C
Amount of TNF-alpha (HL-60 [3]): 138% | Amount of TNF-alpha (HL-60 [5]): 75%

CC(C)c1cccc(C(C)C)c1N1C(=O)c2ccc(N)cc2C1=O
IC50 (WI-38 [6]): 17.4 µg/mL (≈ 54 µM) | Amount of TNF-alpha (HL-60 [3]): 242% | Amount of TNF-alpha (HL-60 [5]): 28%

O=C1c2ccccc2C(=O)N1c1ccccc1-c1ccccc1
Amount of TNF-alpha (HL-60 [3]): 262% | IC50 (WI-38 [4]): > 100 µg/mL | Amount of TNF-alpha (HL-60 [5]): 40%

CC(C)c1cccc(C(C)C)c1N1C(=O)c2cccc(N)c2C1=O
Amount of TNF-alpha (HL-60 [3]): 248% | IC50 (WI-38 [7]): 8.1 µg/mL (≈ 25.1 µM) | Amount of TNF-alpha (HL-60 [5]): 21%

COc1ccccc1N1C(=O)c2ccccc2C1=O
Amount of TNF-alpha (HL-60 [3]): 95% | IC50 (WI-38 [4]): > 100 µg/mL | Amount of TNF-alpha (HL-60 [5]): 21%

CC(C)c1cccc(C(C)C)c1N1C(=O)c2c(Br)c(Br)c(Br)c(Br)c2C1=O
Amount of TNF-alpha (HL-60 [3]): 235% | Amount of TNF-alpha (HL-60 [5]): 3%

CC(C)c1cccc(C(C)C)c1N1C(=O)Cc2ccccc2C1=O
Amount of TNF-alpha (HL-60 [3]): 268% | IC50 (WI-38 [4]): > 100 µg/mL | Amount of TNF-alpha (HL-60 [5]): 50%

O=C1CCC(N2C(=O)c3ccccc3C2=O)C(=O)N1 (stereo unspecified) [THALIDOMIDE]
Amount of TNF-alpha (HL-60 [3]): 135% | IC50 (WI-38 [8]): > 100 µg/mL | Amount of TNF-alpha (HL-60 [5]): 58%

CC(C)c1ccccc1N1C(=O)c2ccccc2C1=O
Amount of TNF-alpha (HL-60 [3]): 158% | IC50 (WI-38 [4]): > 100 µg/mL | Amount of TNF-alpha (HL-60 [5]): 105%

C/N=C1\c2ccccc2C(=O)N1c1c(C(C)C)cccc1C(C)C
Amount of TNF-alpha (HL-60 [3]): 134% | Amount of TNF-alpha (HL-60 [5]): 37%

CC(C)c1cccc(C(C)C)c1N1C(=O)c2cc3ccccc3cc2C1=O
Amount of TNF-alpha (HL-60 [3]): 144% | IC50 (WI-38 [4]): > 100 µg/mL | Amount of TNF-alpha (HL-60 [5]): 48%

CC(C)c1cccc(C(C)C)c1N1Cc2ccccc2C1=O
IC50 (WI-38 [9]): 43.1 µg/mL (≈ 147 µM) | Amount of TNF-alpha (HL-60 [3]): 214% | Amount of TNF-alpha (HL-60 [5]): 40%

CC(C)c1ccc(N2C(=O)c3ccccc3C2=O)cc1
Amount of TNF-alpha (HL-60 [3]): 139% | IC50 (WI-38 [4]): > 100 µg/mL | Amount of TNF-alpha (HL-60 [5]): 33%

O=C1c2c(F)c(F)c(F)c(F)c2C(=O)N1[C@H]1CCc2ccccc21
Amount of TNF-alpha (HL-60 [1]): 392% | Amount of TNF-alpha (HL-60 [2]): 98% | IC50 (WI-38 [4]): > 100 µg/mL

CCCCCc1ccccc1N1C(=O)c2ccccc2C1=O
Amount of TNF-alpha (HL-60 [3]): 151% | IC50 (WI-38 [4]): > 100 µg/mL | Amount of TNF-alpha (HL-60 [5]): 35%

CC(C)c1cccc(C(C)C)c1N1C(=O)c2ccc(O)cc2C1=O
Amount of TNF-alpha (HL-60 [3]): 153% | IC50 (WI-38 [10]): 12.7 µg/mL (≈ 39.3 µM) | Amount of TNF-alpha (HL-60 [5]): 7%

O=C1c2c(F)c(F)c(F)c(F)c2C(=O)N1C1Cc2ccccc2C1
IC50 (WI-38 [11]): 0.9 µg/mL (≈ 2.68 µM) | Amount of TNF-alpha (HL-60 [1]): 104% | Amount of TNF-alpha (HL-60 [2]): 43%

O=C1c2ccccc2C(=O)N1c1ccccc1[N+](=O)[O-]
Amount of TNF-alpha (HL-60 [3]): 89% | IC50 (WI-38 [4]): > 100 µg/mL | Amount of TNF-alpha (HL-60 [5]): 53%

C[C@H](c1ccc([N+](=O)[O-])cc1)N1C(=O)c2c(F)c(F)c(F)c(F)c2C1=O
Amount of TNF-alpha (HL-60 [1]): 239% | Amount of TNF-alpha (HL-60 [2]): 27%

CC(C)c1cccc(C(C)C)c1N1C(=O)c2ccc([N+](=O)[O-])cc2C1=O
IC50 (WI-38 [12]): 42.7 µg/mL (≈ 121 µM) | Amount of TNF-alpha (HL-60 [3]): 683% | Amount of TNF-alpha (HL-60 [5]): 54%

CCc1cccc(C)c1N1C(=O)c2ccccc2C1=O
IC50 (WI-38 [13]): 26.2 µg/mL (≈ 98.8 µM) | Amount of TNF-alpha (HL-60 [3]): 188% | Amount of TNF-alpha (HL-60 [5]): 82%
